Laboratory results reported in ChEMBL document CHEMBL5096186, “Design, Synthesis, and Biological Evaluation of Novel Pyrimido[4,5-b]indole Derivatives Against Gram-Negative Multidrug-Resistant Pathogens” (J Med Chem, 2021).
≈ marks a conversion by molar mass, not a printed value. Calls of active or inactive are those of the source. The calls are words filed in the database; no cut-off is given here.

Assays:
[1] = target: hERG (KCNH2) potassium channel (Homo sapiens, UniProt Q12809); experiment: Inhibition of hERG potassium channel assessed as maximum inhibition rate at 40 uM at -80 mV holding potential incubated for 120 seconds by whole cell-automated voltage clamp analysis assay relative to control; type: toxicity; settings: time 120 sec
Chain of hERG (KCNH2) potassium channel (Q12809 whole entry): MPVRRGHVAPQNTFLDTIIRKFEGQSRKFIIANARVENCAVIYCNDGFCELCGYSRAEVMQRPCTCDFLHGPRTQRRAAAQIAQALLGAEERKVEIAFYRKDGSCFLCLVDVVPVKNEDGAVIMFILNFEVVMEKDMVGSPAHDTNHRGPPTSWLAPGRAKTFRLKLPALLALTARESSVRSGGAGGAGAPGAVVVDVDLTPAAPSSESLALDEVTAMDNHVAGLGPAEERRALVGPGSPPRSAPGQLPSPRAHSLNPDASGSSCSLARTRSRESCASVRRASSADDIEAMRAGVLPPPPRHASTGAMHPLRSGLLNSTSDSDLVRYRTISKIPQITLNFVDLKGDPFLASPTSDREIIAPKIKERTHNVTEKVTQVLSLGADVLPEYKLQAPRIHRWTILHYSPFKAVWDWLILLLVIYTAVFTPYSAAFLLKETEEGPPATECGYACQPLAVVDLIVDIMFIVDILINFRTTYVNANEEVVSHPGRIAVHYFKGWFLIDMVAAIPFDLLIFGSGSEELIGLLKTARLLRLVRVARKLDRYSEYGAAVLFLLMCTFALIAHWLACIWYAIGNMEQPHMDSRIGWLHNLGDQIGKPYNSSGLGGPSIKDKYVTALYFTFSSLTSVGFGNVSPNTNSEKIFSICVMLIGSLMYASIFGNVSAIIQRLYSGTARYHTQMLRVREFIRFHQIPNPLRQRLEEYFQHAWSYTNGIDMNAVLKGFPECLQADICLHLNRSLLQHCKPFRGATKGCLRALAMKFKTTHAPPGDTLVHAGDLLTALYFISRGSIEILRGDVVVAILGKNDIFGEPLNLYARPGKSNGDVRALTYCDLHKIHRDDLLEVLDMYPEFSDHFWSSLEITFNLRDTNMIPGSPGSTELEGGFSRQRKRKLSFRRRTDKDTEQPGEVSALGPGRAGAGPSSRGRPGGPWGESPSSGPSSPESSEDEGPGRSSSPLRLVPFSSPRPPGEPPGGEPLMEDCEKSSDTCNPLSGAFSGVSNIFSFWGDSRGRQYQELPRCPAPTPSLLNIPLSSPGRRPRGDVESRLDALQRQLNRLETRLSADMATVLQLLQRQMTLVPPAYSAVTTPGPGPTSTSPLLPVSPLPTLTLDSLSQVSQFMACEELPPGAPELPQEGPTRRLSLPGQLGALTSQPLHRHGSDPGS
Summary of the method: (§1)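 Automated whole-cell patch clamp, holding potential −80 mV. Voltage protocol applied every 20 s. Baseline set with external solution containing 0.1% DMSO and stabilised 3 min. Compound applied until steady state, at least 3 min, then washout. Maximum tested concentration 40 μM, or 3 μM for cisapride as positive control.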

[2] = target: Voltage-gated inwardly rectifying potassium channel KCNH2 (Homo sapiens, UniProt Q12809); experiment: Inhibition of hERG potassium channel assessed as […] at -80 mV holding potential incubated for 120 seconds by whole cell-automated voltage clamp analysis assay; type: toxicity; summary of the method: as §1
Chain of Voltage-gated inwardly rectifying potassium channel KCNH2 (Q12809 whole entry): as above

[3] = system: Escherichia coli; experiment: Antibacterial activity against ESBL-producing multidrug resistant Escherichia coli assessed as reduction in bacterial growth incubated for 18 to 20 hrs by CLSI based microdilution method; type: functional; settings: time 18-20 hrs
Summary of the method: (§2)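 Broth microdilution per CLSI. Compounds dissolved in DMSO (levofloxacin and meropenem in water) as 64 μg/mL stock, then serial twofold dilutions in broth giving 64 to 0.008 μg/mL. […] Clinical isolates tested as several strains per group; racemic GP-1 served as positive control; values given as MIC ranges.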

[4] = system: Escherichia coli; experiment: Antibacterial activity against multidrug resistant wild type Escherichia coli ATCC BAA-2340 assessed as reduction in bacterial growth incubated for 18 to 20 hrs by CLSI based microdilution method; type: functional; settings: time 18-20 hrs; summary of the method: as §2
[5] = system: Escherichia coli; experiment: Antibacterial activity against multidrug resistant wild type Escherichia coli NCTC 13353 assessed as reduction in bacterial growth incubated for 18 to 20 hrs by CLSI based microdilution method; type: functional; settings: time 18-20 hrs; summary of the method: as §2
[6] = system: Klebsiella pneumoniae; experiment: Antibacterial activity against KPC2-producing multidrug resistant Klebsiella pneumoniae assessed as reduction in bacterial growth incubated for 18 to 20 hrs by CLSI based microdilution method; type: functional; settings: time 18-20 hrs; summary of the method: as §2
[7] = system: Klebsiella pneumoniae; experiment: Antibacterial activity agains wild type Klebsiella pneumoniae ATCC BAA-1705 assessed as reduction in bacterial growth incubated for 18 to 20 hrs by CLSI based microdilution method; type: functional; settings: time 18-20 hrs
Summary of the method: (§3)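 CLSI broth microdilution. Compounds in DMSO (levofloxacin and meropenem in water), serial twofold dilutions in broth, 64 to 0.008 μg/mL. […] Results reported as MIC ranges across strains.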

[8] = system: Klebsiella pneumoniae; experiment: Antibacterial activity agains wild type Klebsiella pneumoniae ATCC BAA-2470 assessed as reduction in bacterial growth incubated for 18 to 20 hrs by CLSI based microdilution method; type: functional; settings: time 18-20 hrs; summary of the method: as §2
[9] = system: Acinetobacter baumannii; experiment: Antibacterial activity agains OXA23-producing multidrug resistant Acinetobacter baumannii assessed as reduction in bacterial growth incubated for 18 to 20 hrs by CLSI based microdilution method; type: functional; settings: time 18-20 hrs; summary of the method: as §2
[10] = system: Acinetobacter baumannii; experiment: Antibacterial activity against wild type Acinetobacter baumannii NCTC 13304 assessed as reduction in bacterial growth incubated for 18 to 20 hrs by CLSI based microdilution method; type: functional; settings: time 18-20 hrs; summary of the method: as §2
[11] = system: Pseudomonas aeruginosa; experiment: Antibacterial activity against IMP4-producing multidrug resistant Pseudomonas aeruginosa assessed as reduction in bacterial growth incubated for 18 to 20 hrs by CLSI based microdilution method; type: functional; settings: time 18-20 hrs; summary of the method: as §2
[12] = system: Pseudomonas aeruginosa; experiment: Antibacterial activity against wild type Pseudomonas aeruginosa ATCC 27853 assessed as reduction in bacterial growth incubated for 18 to 20 hrs by CLSI based microdilution method; type: functional; settings: time 18-20 hrs; summary of the method: as §3
[13] = Metabolic stability in rat liver microsome assessed as elimination half life at 0.1 uM in presence of NADPH incubated upto 60 mins by LC-MS/MS analysis; type: ADME; settings: liver microsomes, read-out: beta t1/2
Summary of the method: (§4)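 Compound at 0.1 μM final, in 0.01% DMSO with 0.005% BSA. Incubated with rat or human liver microsomes at 0.33 mg/mL in 0.1 M Tris-HCl, pH 7.4, with 5 mM MgCl₂ and 1 mM NADPH, at 37 °C. Samples at 0, 7, 17, 30 and 60 min quenched with cold methanol and analysed by LC-MS/MS. Half-life, Cl_int and MF% derived as previously described.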

[14] = Metabolic stability in human liver microsome assessed as elimination half life at 0.1 uM in presence of NADPH incubated upto 60 mins by LC-MS/MS analysis; type: ADME; settings: liver microsomes, read-out: beta t1/2; summary of the method: as §4
[15] = Metabolic stability in rat liver microsome assessed as intrinsic clearance at 0.1 uM in presence of NADPH incubated upto 60 mins by LC-MS/MS analysis; type: ADME; settings: microsomes, 1 h; summary of the method: as §4
[16] = Metabolic stability in human liver microsome assessed as intrinsic clearance at 0.1 uM in presence of NADPH incubated upto 60 mins by LC-MS/MS analysis; type: ADME; settings: microsomes, 1 h; summary of the method: as §4
[17] = Metabolic stability in rat liver microsome assessed as metabolic bioavailability at 0.1 uM in presence of NADPH incubated upto 60 mins by LC-MS/MS analysis; type: ADME; settings: liver microsomes; summary of the method: as §4
[18] = Metabolic stability in human liver microsome assessed as metabolic bioavailability at 0.1 uM in presence of NADPH incubated upto 60 mins by LC-MS/MS analysis; type: ADME; settings: liver microsomes; summary of the method: as §4
[19] = AUC (0 to infinity) in Sprague-Dawley rat at 5 mg/kg, iv measured upto 24 hrs by LC-MS/MS analysis; type: ADME, organism-based; design: time < 24 hrs, dose 5 mg/kg, route iv; settings: in vivo
Summary of the method: (§5)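 Male Sprague-Dawley rats, n = 3 per group, single intravenous dose. For 4 mg/kg: 180–280 g rats, vehicle 5% DMSO + 5% EtOH + 40% PEG300 + 50% saline, blood from the retrobulbar vein at 0.05–24 h. For 5 and 20 mg/kg: 180–300 g rats, vehicle 5% DMSO + 5% solutol + 90% saline, sampled at 0.083–24 h. Plasma quantified by LC/MS/MS. Parameters from mean plasma concentration by noncompartmental analysis; values are mean ± standard deviation.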

[20] = AUC (0 to infinity) in Sprague-Dawley rat at 20 mg/kg, iv measured upto 24 hrs by LC-MS/MS analysis; type: ADME, organism-based; design: dose 20 mg/kg, time < 24 hrs, route iv; settings: in vivo; summary of the method: as §5
[21] = Elimination half life in Sprague-Dawley rat at 5 mg/kg, iv measured upto 24 hrs by LC-MS/MS analysis; type: ADME, organism-based; settings: in vivo, read-out: beta t1/2 (converted); summary of the method: as §5
[22] = Elimination half life in Sprague-Dawley rat at 20 mg/kg, iv measured upto 24 hrs by LC-MS/MS analysis; type: ADME, organism-based; settings: in vivo, read-out: beta t1/2 (converted); summary of the method: as §5
[23] = MRT in Sprague-Dawley rat at 5 mg/kg, iv measured upto 24 hrs by LC-MS/MS analysis; type: ADME, organism-based; settings: in vivo; summary of the method: as §5
[24] = MRT in Sprague-Dawley rat at 20 mg/kg, iv measured upto 24 hrs by LC-MS/MS analysis; type: ADME, organism-based; settings: in vivo; summary of the method: as §5
[25] = Clearance in Sprague-Dawley rat at 5 mg/kg, iv measured upto 24 hrs by LC-MS/MS analysis; type: ADME, organism-based; settings: in vivo; summary of the method: as §5
[26] = Clearance in Sprague-Dawley rat at 20 mg/kg, iv measured upto 24 hrs by LC-MS/MS analysis; type: ADME, organism-based; settings: in vivo; summary of the method: as §5
[27] = Volume of distribution at the steady state in Sprague-Dawley rat at 5 mg/kg, iv measured upto 24 hrs by LC-MS/MS analysis; type: ADME, organism-based; settings: in vivo, read-out: Vdss; summary of the method: as §5
[28] = Volume of distribution at the steady state in Sprague-Dawley rat at 20 mg/kg, iv measured upto 24 hrs by LC-MS/MS analysis; type: ADME, organism-based; settings: in vivo, read-out: Vdss; summary of the method: as §5
[29] = Cytotoxicity against human L02 cells assessed as cell viability measured for 48 hrs by CCK-8 assay; type: toxicity, cell-based
Summary of the method: (§6)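 Cells seeded at 1 × 10⁴ per well and grown for 48 h. Then exposed to test articles at 1–200 μM for another 48 h (n = 6). Viability by CCK-8 added for 2 h, absorbance read at 450 nm. CC50 calculated and reported as the mean.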

[30] = Cytotoxicity against human HEK293 cells assessed as cell viability measured for 48 hrs by CCK-8 assay; type: toxicity, cell-based; summary of the method: as §6
[31] = system: Acinetobacter baumannii; experiment: Antibacterial activity against OXA23-producing multidrug resistant Acinetobacter baumannii infected in iv dosed kunming mouse measured after 24 hrs; type: functional, organism-based; settings: dose 10-30 mg/kg, DDE = dose-dependent effect
Summary of the method: (§7)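 Neutropenic thigh model in Kunming mice (18−22 g, half male/half female; 8 per dosed group, 13 vehicle). Cyclophosphamide given ip 4 days (150 mg/kg) and 1 day (100 mg/kg) before infection. Right posterior thigh injected im with 0.1 mL of 10⁷ cfu/mL OXA-23 MDR A. baumannii clinical isolate. Iv tail dosing at 10, 20, 30 mg/kg 2 h post-infection; levofloxacin 30 mg/kg iv; saline vehicle. Thighs homogenised in saline for cfu after 24 h.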

[32] = system: Acinetobacter baumannii; experiment: Bactericidal activity against OXA23-producing multidrug resistant Acinetobacter baumannii infected in dosed kunming mouse at 30 mg/kg, iv measured after 24 hrs; type: functional, organism-based; summary of the method: as §7

Structure (SMILES): CNc1cc(F)cc2c1[nH]c1nc(Oc3cnc(C)nc3)nc(N3CC(=C(C)[C@@H](C)N)C3)c12
- inhibition at 2 min, 40 µM [1]: 18.3%
- IC50 [2]: > 40 µM
- MIC [3]: 0.5 µg/mL (≈ 1.11 µM)
- MIC [4]: 0.5 µg/mL (≈ 1.11 µM)
- MIC [5]: 0.125 µg/mL (≈ 0.279 µM)
- MIC [6]: 2 µg/mL (≈ 4.46 µM)
- MIC [7]: 4 µg/mL (≈ 8.92 µM)
- MIC [8]: 2 µg/mL (≈ 4.46 µM)
- MIC [9]: 0.25 µg/mL (≈ 0.557 µM)
- MIC [10]: 0.25 µg/mL (≈ 0.557 µM)
- MIC [11]: 4 µg/mL (≈ 8.92 µM)
- MIC [12]: 2 µg/mL (≈ 4.46 µM)
- half-life at 0.1 µM [13]: 8.3 min
- half-life at 0.1 µM [14]: 1.23 h
- CLH [15]: 252 mL/min/g
- CLH [16]: 28.4 mL/min/g
- Fh at 1 h, 0.1 µM [17]: 15%
- Fh at 1 h, 0.1 µM [18]: 40.8%
- AUC(0-inf) [19]: 1100 ng·h/mL
- AUC(0-inf) [20]: 5790 ng·h/mL
- half-life [21]: 8.5 h
- half-life [22]: 5.9 h
- MRT [23]: 7.8 h
- MRT [24]: 3.1 h
- clearance [25]: 76.6 mL/min/kg
- clearance [26]: 57.7 mL/min/kg
- Vd [27]: 35.7 L/kg
- Vd [28]: 10.8 L/kg
- CC50 at 48 h [29]: 16 µM
- CC50 at 48 h [30]: 19 µM
- Activity [31]: Dde
- Activity [32]: Active
